Screens (PubChem BioAssay)
Rev-erbA mod: Rev-erb alpha (human) modulation | P20393 | Rev-erbα–FITC-DNA binding, fluorescence polarization, 90 min | activity, % at 10 µM | actives 0.79% (n = 370,000) | AID 1259318;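 active = activity above about 14%, limit read from the data; passing the limit was not always enough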;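 also: 0% = DMSO wells with 35 nM protein and 100% = DMSO wells with 750 nM protein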
Target sequence (P20393 whole entry, looked up): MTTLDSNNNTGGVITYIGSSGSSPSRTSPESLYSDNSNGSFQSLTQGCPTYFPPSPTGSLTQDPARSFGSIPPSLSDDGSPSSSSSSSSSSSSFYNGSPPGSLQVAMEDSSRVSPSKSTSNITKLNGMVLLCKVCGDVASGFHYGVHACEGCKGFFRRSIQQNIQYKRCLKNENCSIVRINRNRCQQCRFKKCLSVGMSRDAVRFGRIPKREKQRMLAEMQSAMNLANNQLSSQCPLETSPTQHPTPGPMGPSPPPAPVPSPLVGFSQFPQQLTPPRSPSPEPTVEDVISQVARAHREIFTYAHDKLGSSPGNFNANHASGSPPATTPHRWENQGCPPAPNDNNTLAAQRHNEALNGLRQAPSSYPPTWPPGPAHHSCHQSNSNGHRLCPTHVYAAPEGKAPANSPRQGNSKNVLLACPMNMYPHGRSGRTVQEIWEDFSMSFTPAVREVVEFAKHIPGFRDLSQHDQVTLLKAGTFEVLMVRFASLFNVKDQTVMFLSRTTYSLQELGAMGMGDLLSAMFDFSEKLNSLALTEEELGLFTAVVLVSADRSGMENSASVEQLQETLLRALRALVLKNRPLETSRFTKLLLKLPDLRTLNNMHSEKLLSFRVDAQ
NR2E3 ag-1: activates human photoreceptor nuclear receptor NR2E3; Q9Y5X4; GST-NR2E3/biotin-RetCOR TR-FRET, 1536-well; inhibition of corepressor binding, % at 4.78 µM; actives 0.12% (n = 320,000);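 active = percent inhibition above the cutoff of mean plus 3 SD of all tested compounds, set per screening campaign, cut at about 20% in these data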;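 also: 0% = DMSO wells and 100% = biotin wells as full block of FRET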
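Material – GST-tagged NR2E3 plus biotinylated RetCOR corepressor · Quantity – NR2E3 fusion 1.35 nM · Times – 5 h incubation at 4 °C · Medium – pH 7.5 Tris-based buffer · Technique – TR-FRET, Eu(K)-anti-GST donor, streptavidin-D2 acceptor, ex 340, em 617/671 nm · Benchmarks – high control biotin, low control 0.6% DMSO · Format – 1536-well plates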
PG9 Ab binder: small molecules binding HIV-1 gp120 antibody PG9 | TR-FRET gp120-PG9 antibody binding | inhibition, % at 6.7 µM | actives 0.43% (n = 360,000) | AID 624416; in the data active = inhibition above about 8.5%
NR2E3 ag-2: human photoreceptor-specific nuclear receptor agonism. actives 0.35% (n = 360,000). inhibition of corepressor binding, % at 3.98 µM. CHO-S Gal4-NCOR/VP16-NR2E3 two-hybrid, luciferase. Q9Y5X4;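 active = inhibition above the mean of all tested compounds plus 3 SD, cut at about 70% in these data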;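 also: 0% = DMSO with NR2E3 transfected cells and 100% = cells lacking NR2E3 construct; higher means lower luciferase signal from less NR2E3 corepressor binding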
PG9 bind confirm: PG9 antibody binding, confirmed; shares compounds with PG9 Ab binder; TR-FRET PG9 antibody binding, biochemical; inhibition, % at 6.7 µM; actives 90% (n = 1,500); AID 651571; in the data active = inhibition above about 9%
PGV04 counter: PGV04 control antibody binding, counter-screen. actives 95% (n = 1,500). TR-FRET PGV04 antibody-gp120 binding, biochemical. inhibition, % at 6.7 µM. shares compounds with PG9 Ab binder; in the data active = inhibition above about 9.5%
Numbers without * were called inactive; x = not tested or not shown. The list is not random: actives were taken first. Their share in the collection is about 1.5%.

SMILES	Rev-erbA mod	NR2E3 ag-1	PG9 Ab binder	NR2E3 ag-2	PG9 bind confirm	PGV04 counter
Cc1ccc(C(=O)N2CC(C)CC(C)C2)cc1S(=O)(=O)N1CCCCC1 (stereo not given)	9.7	3.3	-2.8	9.9	x	x
CCOc1ccc(Nc2nc3c(C)cccc3cc2C#N)cc1	9.7	1.8	11.7*	-1.7	15.5*	26.3*
CC(=O)N1c2ccc(S(=O)(=O)N3CCC(C(=O)Nc4cccc(C)c4)CC3)cc2CC1C (stereo not given)	1.1	-2.5	-1.4	32.5	x	x
C=C(C)Cn1c(SCC(=O)NN=Cc2c(O)ccc3ccccc23)nnc1-c1ccc(Br)cc1	1.2	x	x	x	x	x
CCc1c(C)sc(NC(=S)N2CC(C)OC(C)C2)c1C(=O)OC (stereo not given)	8.1	1.4	-2.0	-4.3	x	x
NNC(=O)CSc1c(-c2ccccc2)c2cc(Cl)ccc2[nH]c1=O	-1.2	x	1.0	-4.5	x	x
CC(=O)c1ccc(OCCCC(=O)Nc2nnc(C3CC3)s2)cc1	-0.8	x	8.7*	-2.4	18.1*	25.3*
O=C(NN=Cc1ccc(-c2ccccc2)cc1)c1cc(-c2ccc(Cl)cc2)n[nH]1	-11.6	x	x	x	x	x
CCOC(=O)c1c(C)[nH]c(C(=O)COC(=O)c2ccc(F)c(S(=O)(=O)N3CCOCC3)c2)c1C	16.3	-0.1	17.3*	-9.0	29.1*	40.2*
Cc1cccc(CC2S/C(=N/c3cccc(C)n3)NC2=O)c1 (stereo not given)	15.5	-2.7	12.9*	15.9	18.0*	23.9*
Cc1cc(NC(=O)c2ccc3c(c2)C(=O)N(CCC(C)C)C3=O)no1	-2.5	-1.0	11.9*	-22.1	6.7	7.9
CCN1CCN(C(=O)c2cc(COc3ccc4ncccc4c3)on2)CC1	-3.7	1.3	-0.7	35.8	x	x
COc1cccc(C2/C(=C(\O)c3ccc4c(c3)OCCO4)C(=O)C(=O)N2CC2CCCO2)c1 (stereo not given)	0.6	x	9.2*	-3.4	16.0*	20.1*
CCN1C(=C(C#N)C#N)C=Cc2cc(C)ccc21	-3.3	6.2	22.8*	-1.4	20.1*	31.4*
Cc1ccc(Cn2cc(S(=O)(=O)c3ccc(Cl)cc3)c(=O)c3cc(F)ccc32)cc1	0.4	3.5	8.7*	-9.3	12.1*	21.2*
NC(=O)c1nn(-c2ccccc2)nc1NC(=O)Cn1nnc(-c2ccccc2)n1	-2.9	3.5	8.6*	-18.7	18.4*	19.4*
O=C(NC1CCCCN(Cc2cccc(Cl)c2)C1=O)c1ccccn1 (stereo not given)	8.2	x	x	x	x	x
Cc1c(NC(=O)C(C)NCC2CCCO2)c(=O)n(-c2ccccc2)n1C (stereo not given)	1.3	3.0	-0.1	-19.1	x	x
Cc1ccc(S(=O)(=O)N2[C@@H](c3ccc(Cl)cc3)C(C(=O)O)=C[C@H]2CC2CCCC2)cc1	3.1	x	-3.7	30.1	x	x
CCCS(=O)(=O)Nc1cccc(-c2nc3cccnc3s2)c1	8.1	1.7	-1.9	-23.3	x	x
COc1ccc(C(=O)COC(=O)c2ccc(N(C)C)cc2)cc1	6.3	9.0	14.9*	17.0	23.3*	26.0*
CCn1c2ccccc2c2cc(C3C(C#N)=C(N)Oc4n[nH]c(COC)c43)ccc21 (stereo not given)	5.4	2.1	-0.2	2.0	x	x
Cc1ccc(C(=O)NNC(=S)NC(=O)c2ccccc2)cc1	3.9	5.9	-2.1	23.3	x	x
CC(=O)N1N=C(c2ccc(Cl)cc2)CC1c1ccco1 (stereo not given)	-2.7	0.5	-1.4	-13.4	x	x
O=C(Nc1ccc(F)cc1)C1CCCN(S(=O)(=O)c2ccc3[nH]c(=O)ccc3c2)C1 (stereo not given)	-5.2	5.2	11.4*	-13.4	18.5*	28.8*
COc1cccc(C=NNC(=O)CSc2nc3ccccc3[nH]2)c1O	1.1	x	x	x	x	x
C[C@@H]1OCN(C)[C@H]2C[C@H]3c4[nH]c5cccc(-c6cccc(F)c6)c5c4CCN3C(=O)[C@@H]12	1.4	x	x	x	x	x
CSc1cc(-c2ccc(Cl)cc2)c(C(=O)NC(C)C)s1	3.7	-3.8	17.7*	-6.9	8.5	13.4*
NS(=O)(=O)c1ccc(NC(=O)COC(=O)c2cn(-c3ccccc3)nc2-c2ccc(F)cc2)cc1	4.0	4.7	9.0*	11.1	16.4*	24.3*
Cc1cccc2cc(CN(Cc3ccco3)C(=O)c3ccncc3)c(=O)[nH]c12	-0.7	-1.5	9.3*	-3.7	8.1	10.1*
